Laboratory results taken from ChEMBL document CHEMBL4368909, “Identification of Dihydrofuro[3,4- d]pyrimidine Derivatives as Novel HIV-1 Non-Nucleoside Reverse Transcriptase Inhibitors with Promising Antiviral Activities and Desirable Physicochemical Properties” (J Med Chem, 2019).
Converted amounts (≈) assume the structure as drawn.

Key:
[1] = system: Human immunodeficiency virus 1; experiment: Resistance factor, ratio of EC50 for HIV1 harboring reverse transcriptase F227L/V106A double mutant to EC50 for wild type HIV1; assay type: functional
How it was run: (§1)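 The resistance factor is the EC50 against the mutant strain divided by the EC50 against wild-type HIV-1. Both were measured in MT-4 cells by MTT read-out of protection from virus-induced cytopathicity.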

[2] = Cmax in Wistar rat at 20 mg/kg, po by LC-MS/MS analysis; assay type: ADME, organism-based; set-up: dose 20 mg/kg, route oral; conditions: in vivo
How it was run: (§2)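 Male/unspecified Wistar rats given one dose, 2 mg/kg intravenously or 20 mg/kg orally; plasma concentration–time profiles followed; PK parameters reported as mean ± SD, n = 5.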

[3] = system: Human immunodeficiency virus 2; experiment: Antiviral activity against HIV2 ROD infected in human MT4 cells assessed as reduction in virus-induced cytopathic effect after 5 days by MTT assay; conditions: Human immunodeficiency virus 2, ISOLATE ROD, MT4, 120 h
Cytochrome P450 3A4 = Cytochrome P450 3A4 (Homo sapiens, UniProt P08684); experiment: Inhibition of CYP3A4 in human liver microsomes using midazolam as substrate after 10 mins in presence of NADPH; assay type: ADME
Chain of Cytochrome P450 3A4 (P08684 whole entry): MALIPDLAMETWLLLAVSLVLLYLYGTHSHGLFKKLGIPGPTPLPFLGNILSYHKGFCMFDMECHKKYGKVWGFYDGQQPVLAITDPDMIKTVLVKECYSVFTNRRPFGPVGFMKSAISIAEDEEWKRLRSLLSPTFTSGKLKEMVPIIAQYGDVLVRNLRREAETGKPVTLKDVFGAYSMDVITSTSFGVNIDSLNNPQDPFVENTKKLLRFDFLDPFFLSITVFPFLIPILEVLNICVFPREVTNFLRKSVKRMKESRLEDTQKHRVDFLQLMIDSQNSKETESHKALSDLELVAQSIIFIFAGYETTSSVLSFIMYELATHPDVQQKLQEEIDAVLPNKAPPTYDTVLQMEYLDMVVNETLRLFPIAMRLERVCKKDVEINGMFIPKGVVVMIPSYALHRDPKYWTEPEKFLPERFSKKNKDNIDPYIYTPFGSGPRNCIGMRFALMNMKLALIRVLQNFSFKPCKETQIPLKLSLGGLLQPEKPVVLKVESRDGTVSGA

[4] = Half life in Wistar rat at 2 mg/kg, iv by LC-MS/MS analysis; assay type: ADME, organism-based; conditions: in vivo; how it was run: as §2
[5] = Aqueous solubility of the compound at pH at 7.4 by HPLC analysis; assay type: physicochemical; conditions: buffer, pH 7.4
How it was run: (§3)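 Aqueous solubility read by HPLC in buffer at pH 2.0, 7.0 or 7.4.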

[6] = Protein binding in human plasma at 2 uM after 5 hrs by LC/MS analysis; assay type: ADME, cell-free; conditions: read-out: PPB (converted)
[7] = system: Human immunodeficiency virus 1; experiment: Antiviral activity against HIV1 harboring reverse transcriptase F227L/V106A double mutant infected in human MT4 cells assessed as reduction in virus-induced cytopathic effect after 5 days by MTT assay; assay type: functional, organism-based; conditions: Human immunodeficiency virus 1, MT4, 120 h
[8] = AUCt in Wistar rat at 2 mg/kg, iv by LC-MS/MS analysis; assay type: ADME, organism-based; conditions: in vivo; how it was run: as §2
[9] = Clearance in Wistar rat at 2 mg/kg, iv by LC-MS/MS analysis; assay type: ADME, organism-based; conditions: in vivo; how it was run: as §2
[10] = target: Voltage-gated inwardly rectifying potassium channel KCNH2 (Homo sapiens, UniProt Q12809); experiment: Inhibition of human ERG expressed in HEK293 cells at -80 mV holding potential by manual patch clamp assay
Chain of Voltage-gated inwardly rectifying potassium channel KCNH2 (Q12809 whole entry): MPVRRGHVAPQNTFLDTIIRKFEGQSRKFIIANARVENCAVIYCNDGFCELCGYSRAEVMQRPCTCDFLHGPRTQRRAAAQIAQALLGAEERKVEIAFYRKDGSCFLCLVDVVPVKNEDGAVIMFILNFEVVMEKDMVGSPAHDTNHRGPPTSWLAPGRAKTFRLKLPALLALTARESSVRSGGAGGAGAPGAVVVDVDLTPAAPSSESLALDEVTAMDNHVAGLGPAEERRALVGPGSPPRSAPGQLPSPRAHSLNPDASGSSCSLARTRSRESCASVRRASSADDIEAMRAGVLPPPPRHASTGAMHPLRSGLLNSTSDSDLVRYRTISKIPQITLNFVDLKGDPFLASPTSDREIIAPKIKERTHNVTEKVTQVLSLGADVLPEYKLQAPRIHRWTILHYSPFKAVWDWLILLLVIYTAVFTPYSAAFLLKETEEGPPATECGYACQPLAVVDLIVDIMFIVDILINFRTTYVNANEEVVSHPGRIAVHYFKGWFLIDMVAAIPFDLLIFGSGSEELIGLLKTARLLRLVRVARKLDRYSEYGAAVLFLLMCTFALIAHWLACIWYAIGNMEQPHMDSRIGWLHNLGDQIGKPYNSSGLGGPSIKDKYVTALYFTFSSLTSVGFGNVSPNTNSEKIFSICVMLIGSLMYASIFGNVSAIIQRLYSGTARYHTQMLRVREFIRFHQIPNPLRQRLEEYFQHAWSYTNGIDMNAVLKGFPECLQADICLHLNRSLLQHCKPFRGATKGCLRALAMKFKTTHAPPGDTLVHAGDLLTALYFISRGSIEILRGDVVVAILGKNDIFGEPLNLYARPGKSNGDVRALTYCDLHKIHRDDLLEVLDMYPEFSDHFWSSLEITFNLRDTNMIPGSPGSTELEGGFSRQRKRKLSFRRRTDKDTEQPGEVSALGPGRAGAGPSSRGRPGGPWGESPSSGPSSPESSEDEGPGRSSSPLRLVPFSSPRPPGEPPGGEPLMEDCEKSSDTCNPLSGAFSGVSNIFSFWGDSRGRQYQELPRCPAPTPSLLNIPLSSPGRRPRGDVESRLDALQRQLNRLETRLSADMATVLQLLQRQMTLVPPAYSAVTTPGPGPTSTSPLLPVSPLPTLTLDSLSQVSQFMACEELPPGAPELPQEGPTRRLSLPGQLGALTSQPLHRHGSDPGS

[11] = Sub-acute toxicity in Kunming mouse assessed as effect on liver at 50 mg/kg/day, po administered for 2 weeks by hematoxylin and eosin staining-based assay; assay type: organism-based; conditions: in vivo, 336 h
How it was run: (§4)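 Mice were dosed orally at 50 mg/kg/day for 2 weeks and observed for behavioural abnormalities during treatment. Organs were then examined by hematoxylin–eosin staining.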

[12] = system: Human immunodeficiency virus 1; experiment: Resistance factor, ratio of EC50 for HIV1 harboring reverse transcriptase E138K mutant to EC50 for wild type HIV1; assay type: functional; how it was run: as §1
[13] = Tmax in Wistar rat at 2 mg/kg, iv by LC-MS/MS analysis; assay type: ADME, organism-based; conditions: in vivo; how it was run: as §2
[14] = system: Human immunodeficiency virus 1; experiment: Antiviral activity against HIV1 harboring reverse transcriptase K103N mutant infected in human MT4 cells assessed as reduction in virus-induced cytopathic effect after 5 days by MTT assay; assay type: functional, organism-based; conditions: Human immunodeficiency virus 1, MT4, 120 h
[15] = Protein binding in human plasma assessed as recovery rate at 2 uM after 5 hrs by LC/MS analysis; assay type: ADME, cell-free
[16] = Half life in Wistar rat at 20 mg/kg, po by LC-MS/MS analysis; assay type: ADME, organism-based; conditions: in vivo; how it was run: as §2
[17] = system: Human immunodeficiency virus 1; experiment: Resistance factor, ratio of EC50 for HIV1 harboring reverse transcriptase L100I mutant to EC50 for wild type HIV1; assay type: functional; how it was run: as §1
[18] = system: Human immunodeficiency virus 1; experiment: Resistance factor, ratio of EC50 for HIV1 harboring reverse transcriptase Y181C mutant to EC50 for wild type HIV1; assay type: functional; how it was run: as §1
[19] = Protein binding in rat plasma at 2 uM after 5 hrs by LC/MS analysis; assay type: ADME, cell-free; conditions: read-out: PPB (converted)
[20] = system: Human immunodeficiency virus 1; experiment: Antiviral activity against HIV1 RES056 infected in human MT4 cells assessed as reduction in virus-induced cytopathic effect after 5 days by MTT assay; assay type: functional, organism-based; conditions: Human immunodeficiency virus 1, RES056, MT4, 120 h
[21] = Sub-acute toxicity in Kunming mouse assessed as effect on heart at 50 mg/kg/day, po administered for 2 weeks by hematoxylin and eosin staining-based assay; assay type: organism-based; conditions: in vivo, 336 h; how it was run: as §4
[22] = system: Human immunodeficiency virus 1; experiment: Antiviral activity against wild type HIV1 3B infected in human MT4 cells assessed as reduction in virus-induced cytopathic effect after 5 days by MTT assay; assay type: functional, organism-based; conditions: Human immunodeficiency virus 1, 3B, MT4, 120 h
[23] = Sub-acute toxicity in Kunming mouse assessed as effect on lungs at 50 mg/kg/day, po administered for 2 weeks by hematoxylin and eosin staining-based assay; assay type: organism-based; conditions: in vivo, 336 h; how it was run: as §4
[24] = Aqueous solubility of the compound at pH at 7 by HPLC analysis; assay type: physicochemical; conditions: buffer, pH 7; how it was run: as §3
Cytochrome P450 2C9 = Cytochrome P450 2C9 (Homo sapiens, UniProt P11712); experiment: Inhibition of CYP2C9 in human liver microsomes using diclofenac as substrate after 10 mins in presence of NADPH; assay type: ADME
Chain of Cytochrome P450 2C9 (P11712 whole entry): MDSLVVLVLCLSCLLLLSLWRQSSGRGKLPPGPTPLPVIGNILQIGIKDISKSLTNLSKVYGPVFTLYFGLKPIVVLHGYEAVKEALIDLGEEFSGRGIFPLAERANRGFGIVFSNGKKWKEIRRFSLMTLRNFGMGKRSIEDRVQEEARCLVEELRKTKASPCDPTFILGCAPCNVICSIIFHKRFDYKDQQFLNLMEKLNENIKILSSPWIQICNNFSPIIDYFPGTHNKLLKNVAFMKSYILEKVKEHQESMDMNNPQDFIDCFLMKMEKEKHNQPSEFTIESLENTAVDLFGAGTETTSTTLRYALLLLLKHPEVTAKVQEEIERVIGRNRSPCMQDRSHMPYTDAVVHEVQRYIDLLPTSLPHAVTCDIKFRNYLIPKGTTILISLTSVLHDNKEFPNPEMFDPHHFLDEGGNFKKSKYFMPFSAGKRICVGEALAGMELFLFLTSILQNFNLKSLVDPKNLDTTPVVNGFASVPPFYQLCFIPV

[25] = system: Human immunodeficiency virus 1; experiment: Antiviral activity against HIV1 harboring reverse transcriptase E138K mutant infected in human MT4 cells assessed as reduction in virus-induced cytopathic effect after 5 days by MTT assay; assay type: functional, organism-based; conditions: Human immunodeficiency virus 1, MT4, 120 h
[26] = AUC (0 to infinity) in Wistar rat at 20 mg/kg, po by LC-MS/MS analysis; assay type: ADME, organism-based; set-up: dose 20 mg/kg, route oral, time infinity; conditions: in vivo; how it was run: as §2
[27] = Acute toxicity in Kunming mouse assessed as behavior abnormalities at 800 mg/kg, po measured after 2 weeks; assay type: organism-based; conditions: in vivo, 336 h
How it was run: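 Kunming mice received a single intragastric dose of 800 mg/kg. Deaths and behaviour were observed over 2 weeks and compared with a control group.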

[28] = Cmax in Wistar rat at 2 mg/kg, iv by LC-MS/MS analysis; assay type: ADME, organism-based; set-up: dose 2 mg/kg, route intravenous; conditions: in vivo; how it was run: as §2
[29] = system: Human immunodeficiency virus 1; experiment: Antiviral activity against HIV1 harboring reverse transcriptase Y181C mutant infected in human MT4 cells assessed as reduction in virus-induced cytopathic effect after 5 days by MTT assay; assay type: functional, organism-based; conditions: Human immunodeficiency virus 1, MT4, 120 h
[30] = system: Human immunodeficiency virus 1; experiment: Antiviral activity against HIV1 harboring reverse transcriptase L100I mutant infected in human MT4 cells assessed as reduction in virus-induced cytopathic effect after 5 days by MTT assay; assay type: functional, organism-based; conditions: Human immunodeficiency virus 1, MT4, 120 h
[31] = system: Human immunodeficiency virus 1; experiment: Antiviral activity against HIV1 harboring reverse transcriptase Y188L mutant infected in human MT4 cells assessed as reduction in virus-induced cytopathic effect after 5 days by MTT assay; assay type: functional, organism-based; conditions: Human immunodeficiency virus 1, MT4, 120 h
[32] = system: Human immunodeficiency virus 1; experiment: Resistance factor, ratio of EC50 for HIV1 harboring reverse transcriptase K103N mutant to EC50 for wild type HIV1; assay type: functional; how it was run: as §1
[33] = Sub-acute toxicity in Kunming mouse assessed as effect on spleen at 50 mg/kg/day, po administered for 2 weeks by hematoxylin and eosin staining-based assay; assay type: organism-based; conditions: in vivo, 336 h; how it was run: as §4
[34] = Protein binding in rat plasma assessed as recovery rate at 2 uM after 5 hrs by LC/MS analysis; assay type: ADME, cell-free
[35] = Aqueous solubility of the compound at pH at 2 by HPLC analysis; assay type: physicochemical; conditions: buffer, pH 2; how it was run: as §3
[36] = Tmax in Wistar rat at 20 mg/kg, po by LC-MS/MS analysis; assay type: ADME, organism-based; conditions: in vivo; how it was run: as §2
[37] = AUCt in Wistar rat at 20 mg/kg, po by LC-MS/MS analysis; assay type: ADME, organism-based; conditions: in vivo; how it was run: as §2
[38] = Aqueous solubility of the compound in FASSIF by HPLC analysis; assay type: physicochemical; conditions: simulated gi fluid
How it was run: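 Solubility read by HPLC in fasted state simulated intestinal fluid (FaSSIF).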

Q: For `Cc1cc(C#N)cc(C)c1Oc1nc(NC2CCN(Cc3ccc(C(N)=O)cc3)CC2)nc2c1COC2`, which “Ratio EC50” value [1] is on record?
A: 11.9

Q: And the Cmax [2]?
A: 400 ng/mL

Q: What about the EC50 [3] of the same compound?
A: 12700 nM

Q: What about the IC50 (Cytochrome P450 3A4) of the same compound?
A: > 50000 nM

Q: And the half-life [4]?
A: 1.09 h

Q: What about the solubility [5] of the same compound?
A: 6.59 µg/mL (≈ 13.2 µM)

Q: What about the fraction unbound at 5 h, 2 µM [6] of the same compound?
A: 0.07

Q: What about the EC50 [7] of the same compound?
A: 19 nM

Q: And the AUC(0-t) [8]?
A: 500 ng·h/mL

Q: And the clearance [9]?
A: 61.5 mL/min/kg

Q: And the IC50 [10]?
A: 830 nM

Q: And the Activity [11]?
A: Non-Toxic

Q: And the “Ratio EC50” value [12]?
A: 4.4

Q: And the Tmax [13]?
A: 1.98 min

Q: What about the EC50 [14] of the same compound?
A: 0.9 nM

Q: And the Drug recovery [15]?
A: 86.3%

Q: What about the half-life [16] of the same compound?
A: 11.1 h

Q: And the “Ratio EC50” value [17]?
A: 1.5

Q: And the “Ratio EC50” value [18]?
A: 2.8

Q: What about the fraction unbound at 5 h, 2 µM [19] of the same compound?
A: 0.082

Q: What about the EC50 [20] of the same compound?
A: 41.5 nM

Q: What about the Activity [21] of the same compound?
A: Non-Toxic

Q: And the EC50 [22]?
A: 1.6 nM

Q: What about the Activity [23] of the same compound?
A: Non-Toxic

Q: What about the solubility [24] of the same compound?
A: 13.3 µg/mL (≈ 26.7 µM)

Q: What about the IC50 (Cytochrome P450 2C9) of the same compound?
A: 46600 nM

Q: What about the EC50 [25] of the same compound?
A: 7 nM

Q: And the AUC(0-inf) [26]?
A: 1660 ng·h/mL

Q: What about the Activity [27] of the same compound?
A: Non-Toxic

Q: And the Cmax [28]?
A: 460 ng/mL

Q: And the EC50 [29]?
A: 4.4 nM

Q: And the EC50 [30]?
A: 2.4 nM

Q: What about the EC50 [31] of the same compound?
A: 8.4 nM

Q: And the “Ratio EC50” value [32]?
A: 0.6

Q: What about the Activity [33] of the same compound?
A: Non-Toxic

Q: And the Drug recovery [34]?
A: 77.9%

Q: What about the solubility [35] of the same compound?
A: 198 µg/mL (≈ 397 µM)

Q: What about the Tmax [36] of the same compound?
A: 1.33 h

Q: And the AUC(0-t) [37]?
A: 1550 ng·h/mL

Q: And the solubility [38]?
A: 32.5 µg/mL (≈ 65.2 µM)
